Measurements reported in ChEMBL document CHEMBL1156049, “Potent biphenyl- and 3-phenyl pyridine-based inhibitors of acetyl-CoA carboxylase” (Bioorg Med Chem Lett, 2009).

Legend:
[1] = molecular target: Acetyl-CoA carboxylase 1 (Homo sapiens, UniProt Q13085); assay: Inhibition of human recombinant ACC 1 expressed in baculovirus expression system by FAS-coupled assay
Procedure, shortened: (§1)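 Recombinant human ACC1 or ACC2 (baculovirus-expressed, purified), 2-4.5 nM, preincubated 10 min with compound in DMSO and FAS (1 µg/assay) in 50 mM HEPES pH 7.5, 10 mM sodium citrate, 20 mM MgCl2, 6 mM NaHCO3. Substrate mix then added: 2.4 µM [3H]acetyl-CoA, 47.6 µM acetyl-CoA, 100 µM NADPH, 0.125 mM ATP. Run 30 min at room temperature, stopped with EDTA. [3H]palmitic acid counted on phospholipid FlashPlate. IC50 averaged from 2–4 experiments.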

[2] = molecular target: Acetyl-CoA carboxylase 2 (Homo sapiens, UniProt O00763); assay: Inhibition of human recombinant ACC 2 expressed in baculovirus expression system by FAS-coupled assay; procedure, shortened: as §1
[3] = species: Homo sapiens; assay: Selectivity ratio of IC50 for human ACC 2 to IC50 for human ACC 1
[4] = species: Homo sapiens; assay: Selectivity ratio of IC50 for human ACC 1 to IC50 for human ACC 2

Sequence of Acetyl-CoA carboxylase 2 (O00763 whole entry): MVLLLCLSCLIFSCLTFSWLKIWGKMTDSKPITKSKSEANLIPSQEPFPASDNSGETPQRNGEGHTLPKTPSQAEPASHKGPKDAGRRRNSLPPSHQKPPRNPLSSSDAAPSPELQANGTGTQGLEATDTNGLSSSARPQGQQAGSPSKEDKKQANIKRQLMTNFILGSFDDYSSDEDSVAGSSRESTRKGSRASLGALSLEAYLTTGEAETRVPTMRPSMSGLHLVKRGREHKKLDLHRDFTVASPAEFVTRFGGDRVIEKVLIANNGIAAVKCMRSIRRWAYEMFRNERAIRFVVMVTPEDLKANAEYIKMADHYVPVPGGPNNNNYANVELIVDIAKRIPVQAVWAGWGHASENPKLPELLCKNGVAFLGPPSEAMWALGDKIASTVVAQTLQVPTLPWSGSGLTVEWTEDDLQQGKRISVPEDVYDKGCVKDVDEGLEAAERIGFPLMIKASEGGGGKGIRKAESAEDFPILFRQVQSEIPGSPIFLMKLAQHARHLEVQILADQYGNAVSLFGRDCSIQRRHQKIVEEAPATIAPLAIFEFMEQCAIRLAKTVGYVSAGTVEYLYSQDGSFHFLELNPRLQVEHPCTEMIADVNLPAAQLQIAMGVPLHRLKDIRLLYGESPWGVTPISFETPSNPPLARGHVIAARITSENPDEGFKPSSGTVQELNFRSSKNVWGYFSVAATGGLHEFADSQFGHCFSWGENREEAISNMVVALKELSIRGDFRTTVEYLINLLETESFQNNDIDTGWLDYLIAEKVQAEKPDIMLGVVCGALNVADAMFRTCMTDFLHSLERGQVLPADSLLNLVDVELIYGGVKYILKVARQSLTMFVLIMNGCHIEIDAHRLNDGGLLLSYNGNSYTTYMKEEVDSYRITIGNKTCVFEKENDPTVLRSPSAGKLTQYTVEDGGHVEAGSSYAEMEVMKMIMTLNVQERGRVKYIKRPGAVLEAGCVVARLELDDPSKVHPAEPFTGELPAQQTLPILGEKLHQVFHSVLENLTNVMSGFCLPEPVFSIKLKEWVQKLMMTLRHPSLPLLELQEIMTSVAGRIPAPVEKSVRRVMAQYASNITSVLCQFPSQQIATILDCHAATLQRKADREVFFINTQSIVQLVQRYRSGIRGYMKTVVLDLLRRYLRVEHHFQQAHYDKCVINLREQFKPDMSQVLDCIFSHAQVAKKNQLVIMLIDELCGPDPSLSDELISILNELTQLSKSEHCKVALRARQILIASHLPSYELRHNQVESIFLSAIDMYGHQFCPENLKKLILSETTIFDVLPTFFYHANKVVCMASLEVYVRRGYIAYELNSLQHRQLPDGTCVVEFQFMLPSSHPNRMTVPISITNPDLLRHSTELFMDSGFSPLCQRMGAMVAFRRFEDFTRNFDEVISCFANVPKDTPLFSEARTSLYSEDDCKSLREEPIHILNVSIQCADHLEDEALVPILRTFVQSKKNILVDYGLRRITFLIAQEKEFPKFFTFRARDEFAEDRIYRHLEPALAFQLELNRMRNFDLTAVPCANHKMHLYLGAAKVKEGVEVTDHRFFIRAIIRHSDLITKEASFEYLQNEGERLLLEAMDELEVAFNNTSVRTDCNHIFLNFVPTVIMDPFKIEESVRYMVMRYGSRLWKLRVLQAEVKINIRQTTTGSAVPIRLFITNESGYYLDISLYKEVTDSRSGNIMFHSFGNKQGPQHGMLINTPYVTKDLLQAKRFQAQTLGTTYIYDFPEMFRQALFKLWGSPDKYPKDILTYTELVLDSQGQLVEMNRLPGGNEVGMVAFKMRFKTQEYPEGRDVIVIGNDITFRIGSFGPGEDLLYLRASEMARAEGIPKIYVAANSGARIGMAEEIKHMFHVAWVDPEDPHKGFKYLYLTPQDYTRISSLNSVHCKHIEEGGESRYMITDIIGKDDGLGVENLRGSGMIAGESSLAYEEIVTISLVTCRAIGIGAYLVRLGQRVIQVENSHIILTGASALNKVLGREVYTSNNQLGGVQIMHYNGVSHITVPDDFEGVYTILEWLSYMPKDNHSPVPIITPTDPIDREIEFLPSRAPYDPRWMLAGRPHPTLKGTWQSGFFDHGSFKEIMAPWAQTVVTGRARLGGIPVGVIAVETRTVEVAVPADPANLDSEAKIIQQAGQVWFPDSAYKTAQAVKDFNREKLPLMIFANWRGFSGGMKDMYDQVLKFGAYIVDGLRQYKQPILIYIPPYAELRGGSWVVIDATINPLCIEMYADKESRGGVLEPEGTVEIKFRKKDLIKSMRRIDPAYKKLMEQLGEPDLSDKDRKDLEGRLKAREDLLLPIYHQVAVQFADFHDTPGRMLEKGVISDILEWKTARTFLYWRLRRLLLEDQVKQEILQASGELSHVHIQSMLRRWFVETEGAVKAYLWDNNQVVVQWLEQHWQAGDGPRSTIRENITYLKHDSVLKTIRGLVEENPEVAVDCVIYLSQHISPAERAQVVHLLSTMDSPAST

Row | SMILES | IC50 [1] | IC50 [2] | Selectivity ratio [3] | Selectivity ratio [4]
1 | CC(=O)NC(C)c1ccc(-c2ccc(Oc3ccc(OCc4ccccc4)cc3)nc2)cc1 (stereo unspecified) | 58 nM | 117 nM | – | –
2 | CCCOc1ccc(Oc2ccc(-c3ccc(C(C)NC(=O)CC)cc3)cc2)cc1 (stereo unspecified) | 47 nM | 202 nM | – | –
3 | COCCc1ccc(Oc2ccc(-c3ccc(C(C)NC(C)=O)cc3)cc2)cc1 (stereo unspecified) | 89 nM | > 30000 nM | > 300 | –
4 | CC(=O)NC(C)c1ccc(-c2ccc(Oc3ccc(OC(C)C)cc3)nc2)cc1 (stereo unspecified) | 415 nM | 93 nM | – | –
5 | CCCOc1ccc(Oc2ccc(-c3ccc(C(C)NC(=O)C4CC4)cc3)cn2)cc1 (stereo unspecified) | 319 nM | 141 nM | – | –
6 | CC(=O)NC(C)c1ccc(-c2ccc(Oc3ccc(C(=O)c4ccccc4)cc3)cc2)cc1 (stereo unspecified) | 35 nM | 113 nM | – | –
7 | CCCCC(=O)NC(C)c1ccc(-c2ccc(Oc3ccc(OCCC)cc3)cc2)cc1 (stereo unspecified) | > 30000 nM | > 30000 nM | – | –
8 | CCCOc1ccc(Oc2ccc(-c3ccc(C(C)NC(=O)C(C)C)cc3)cn2)cc1 (stereo unspecified) | 451 nM | 156 nM | – | –
9 | CC(=O)NC(C)c1ccc(-c2ccc(Oc3ccc(-c4c(O)ccc5c4CCCC5)cc3)cc2)cc1 (stereo unspecified) | 140 nM | 268 nM | – | –
10 | CCCOc1ccc(Oc2ccc(-c3ccc([C@@H](C)NC(C)=O)cc3)cn2)cc1 | > 30000 nM | 777 nM | – | –
11 | CC(=O)NC(C)c1ccc(-c2ccc(Oc3ccc(OCc4ccccc4)cc3)cc2)cc1 (stereo unspecified) | > 30000 nM | > 30000 nM | – | –
12 | CCCCC(=O)NC(C)c1ccc(-c2ccc(Oc3ccc(OCCC)cc3)nc2)cc1 (stereo unspecified) | > 30000 nM | 1510 nM | – | –
13 | CCCOc1ccc(Oc2ccc(-c3ccc(C(C)NC(=O)OCC)cc3)cn2)cc1 (stereo unspecified) | 8150 nM | 227 nM | – | –
14 | CC(=O)NC(C)c1ccc(-c2ccc(Oc3cccc(Oc4ccccc4)c3)cc2)cc1 (stereo unspecified) | 41 nM | 16 nM | – | –
15 | CC(=O)NC(C)c1ccc(-c2ccc(Oc3cccc(Oc4ccccc4)c3)nc2)cc1 (stereo unspecified) | 49 nM | 32 nM | – | –
16 | CC(=O)NC(C)c1ccc(-c2ccc(Oc3ccc(OC(C)C)cc3)cc2)cc1 (stereo unspecified) | 17 nM | 33 nM | – | –
17 | CC(=O)NC(C)c1ccc(-c2ccc(Oc3ccc(Cc4ccccc4)cc3)cc2)cc1 (stereo unspecified) | 39 nM | 945 nM | 24 | –
18 | CCCOc1cccc(Oc2ccc(-c3ccc(C(C)NC(C)=O)cc3)cc2)c1 (stereo unspecified) | 13 nM | 12 nM | – | –
19 | CCCOc1ccc(Oc2ccc(-c3ccc(C(C)NC(=O)c4cn[nH]c4)cc3)cn2)cc1 (stereo unspecified) | > 30000 nM | 2540 nM | – | –
20 | COc1cccc(Oc2ccc(-c3ccc(C(C)NC(C)=O)cc3)cc2)c1 (stereo unspecified) | > 30000 nM | 373 nM | – | > 80
21 | CCCOc1ccc(Oc2ccc(-c3ccc(C(C)NC(=O)C(C)C)cc3)cc2)cc1 (stereo unspecified) | 188 nM | 214 nM | – | –

Row | SMILES | IC50 [1] | IC50 [2] | Selectivity ratio [3] | Selectivity ratio [4]
22 | CCCOc1ccc(Oc2ccc(-c3ccc(C(C)NC(C)=O)cc3)cn2)cc1 (stereo unspecified) | 110 nM | 18 nM | – | 6
23 | CCCc1ccc(Oc2ccc(-c3ccc(C(C)NC(C)=O)cc3)cc2)cc1 (stereo unspecified) | 81 nM | 114 nM | – | –
24 | CCCOc1ccc(Oc2ccc(-c3ccc(C(C)NC(=O)CCC)cc3)cn2)cc1 (stereo unspecified) | 4200 nM | 494 nM | – | –
25 | CC(=O)NC(C)c1ccc(-c2ccc(Oc3ccc(OC(C)C)cc3)cc2)c(C)c1 (stereo unspecified) | 2490 nM | 303 nM | – | –
26 | CCOc1cccc(Oc2ccc(-c3ccc(C(C)NC(C)=O)cc3)cc2)c1 (stereo unspecified) | 8580 nM | 102 nM | – | 84
27 | CCCOc1ccc(Oc2ccc(-c3ccc(C(C)NC(=O)COC)cc3)cn2)cc1 (stereo unspecified) | > 30000 nM | 881 nM | – | –
28 | CCCOc1ccc(Oc2ccc(-c3ccc(C(C)NC(C)=O)cc3)cc2)cc1 (stereo unspecified) | 17 nM | 14 nM | – | –
29 | CCCOc1ccc(Oc2ccc(-c3ccc(C(C)NC(=O)C(C)O)cc3)cc2)cc1 (racemic) | 2060 nM | 1840 nM | – | –
30 | CCCOc1ccc(Oc2ccc(-c3ccc(C(C)NC(=O)COC)cc3)cc2)cc1 (stereo unspecified) | 753 nM | 718 nM | – | –
31 | CCCOc1ccc(Oc2ccc(-c3ccc(C(C)NC(=O)OCC)cc3)cc2)cc1 (stereo unspecified) | > 30000 nM | 3100 nM | – | –
32 | CCCOc1ccc(Oc2ccc(-c3ccc(C(C)NC(=O)CC)cc3)cn2)cc1 (stereo unspecified) | 69 nM | 35 nM | – | 2
33 | CC(=O)NC(C)c1ccc(-c2ccc(Oc3ccc(Oc4ccccc4)cc3)cc2)cc1 (stereo unspecified) | 14 nM | 7 nM | – | –
34 | CCCOc1cccc(Oc2ccc(-c3ccc(C(C)NC(=O)c4cn[nH]c4)cc3)cc2)c1 (stereo unspecified) | 36 nM | 609 nM | 17 | –
35 | CCCOc1ccc(Oc2ccc(-c3ccc([C@H](C)NC(C)=O)cc3)cn2)cc1 | 35 nM | 8 nM | – | –
36 | CC(=O)NC(C)c1ccc(-c2ccc(Oc3ccc(OC(C)C)cc3)cc2C)c(C)c1 (stereo unspecified) | 592 nM | 88 nM | – | –
37 | CCCOc1ccc(Oc2ccc(-c3ccc(C(C)NC(=O)CCC)cc3)cc2)cc1 (stereo unspecified) | 2770 nM | > 30000 nM | – | –
38 | CCOc1ccc(Oc2ccc(-c3ccc(C(C)NC(C)=O)cc3)cc2)cc1 (stereo unspecified) | 1630 nM | 119 nM | – | 14
39 | CC(=O)NC(C)c1ccc(-c2ccc(Oc3ccc(OC(C)C)cc3)cc2C)cc1 (stereo unspecified) | 16 nM | 35 nM | – | –
40 | CCCOc1ccc(Oc2ccc(-c3ccc(C(C)NC(=O)C4CC4)cc3)cc2)cc1 (stereo unspecified) | 296 nM | 550 nM | – | –
41 | CCOc1ccc(Oc2ccc(-c3ccc(C(C)NC(C)=O)cc3)cn2)cc1 (stereo unspecified) | > 30000 nM | 274 nM | – | > 100
